Assay results published in ChEMBL document CHEMBL4406804, “Discovery of a Potent Steroidal Glucocorticoid Receptor Antagonist with Enhanced Selectivity against the Progesterone and Androgen Receptors (OP-3633)” (J Med Chem, 2019).
≈ marks a conversion by molar mass, not a printed value.

What was measured:
[1] = Toxicity in female rat assessed as effect on uterine weight at 250 mg/kg/day, po administered once daily via gavage for 14 days; format: organism-based; conditions: in vivo, 336 h
[2] = Solubility of compound in fasted state simulated intestinal fluid at pH 6.5; format: physicochemical
[3] = target: T1, Glucocorticoid receptor (Homo sapiens) (UniProt P04150); test: Antagonist activity at human glucocorticoid receptor expressed in CHO-K1 cells harboring firefly luciferase gene assessed as inhibition of glucocorticoid receptor activity at 0.01 to 10000 nM after 20 hrs by One-Glo luciferase reporter gene assay relative to mifepristone; format: cell-based; set-up: scale not given: the % may be the effect or the level left
T1 sequence (whole entry): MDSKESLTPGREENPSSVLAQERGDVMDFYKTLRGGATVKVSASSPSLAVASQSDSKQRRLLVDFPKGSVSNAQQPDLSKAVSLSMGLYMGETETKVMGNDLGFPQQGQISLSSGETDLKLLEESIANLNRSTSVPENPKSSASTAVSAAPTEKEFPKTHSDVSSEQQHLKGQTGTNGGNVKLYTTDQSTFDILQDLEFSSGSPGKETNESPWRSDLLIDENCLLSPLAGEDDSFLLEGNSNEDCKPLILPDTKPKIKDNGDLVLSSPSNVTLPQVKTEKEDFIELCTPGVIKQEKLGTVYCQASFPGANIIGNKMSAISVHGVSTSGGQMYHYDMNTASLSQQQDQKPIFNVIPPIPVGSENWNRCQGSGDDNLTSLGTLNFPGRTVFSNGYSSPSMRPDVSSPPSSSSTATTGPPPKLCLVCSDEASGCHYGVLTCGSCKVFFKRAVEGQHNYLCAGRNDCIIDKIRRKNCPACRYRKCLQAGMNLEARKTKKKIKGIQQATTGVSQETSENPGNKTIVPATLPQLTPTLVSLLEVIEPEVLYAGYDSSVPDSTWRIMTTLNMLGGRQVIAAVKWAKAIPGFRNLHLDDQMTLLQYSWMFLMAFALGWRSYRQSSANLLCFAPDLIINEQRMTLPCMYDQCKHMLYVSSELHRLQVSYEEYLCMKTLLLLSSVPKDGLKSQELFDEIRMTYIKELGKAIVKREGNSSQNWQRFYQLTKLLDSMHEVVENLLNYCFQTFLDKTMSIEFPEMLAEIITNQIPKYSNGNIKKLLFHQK
Summary of the method: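 Cell-based luciferase reporter assays for GR, AR and PR, run in agonist and antagonist modes. Potency and Emax are averages of at least two determinations, reported with SD.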

Androgen receptor = target: T2, Androgen receptor (Homo sapiens, UniProt P10275); test: Agonist activity at human androgen receptor in human LNCAP cells harboring firefly luciferase gene after 20 hrs by One-Glo luciferase reporter gene assay; format: cell-based
T2 sequence (P10275 whole entry): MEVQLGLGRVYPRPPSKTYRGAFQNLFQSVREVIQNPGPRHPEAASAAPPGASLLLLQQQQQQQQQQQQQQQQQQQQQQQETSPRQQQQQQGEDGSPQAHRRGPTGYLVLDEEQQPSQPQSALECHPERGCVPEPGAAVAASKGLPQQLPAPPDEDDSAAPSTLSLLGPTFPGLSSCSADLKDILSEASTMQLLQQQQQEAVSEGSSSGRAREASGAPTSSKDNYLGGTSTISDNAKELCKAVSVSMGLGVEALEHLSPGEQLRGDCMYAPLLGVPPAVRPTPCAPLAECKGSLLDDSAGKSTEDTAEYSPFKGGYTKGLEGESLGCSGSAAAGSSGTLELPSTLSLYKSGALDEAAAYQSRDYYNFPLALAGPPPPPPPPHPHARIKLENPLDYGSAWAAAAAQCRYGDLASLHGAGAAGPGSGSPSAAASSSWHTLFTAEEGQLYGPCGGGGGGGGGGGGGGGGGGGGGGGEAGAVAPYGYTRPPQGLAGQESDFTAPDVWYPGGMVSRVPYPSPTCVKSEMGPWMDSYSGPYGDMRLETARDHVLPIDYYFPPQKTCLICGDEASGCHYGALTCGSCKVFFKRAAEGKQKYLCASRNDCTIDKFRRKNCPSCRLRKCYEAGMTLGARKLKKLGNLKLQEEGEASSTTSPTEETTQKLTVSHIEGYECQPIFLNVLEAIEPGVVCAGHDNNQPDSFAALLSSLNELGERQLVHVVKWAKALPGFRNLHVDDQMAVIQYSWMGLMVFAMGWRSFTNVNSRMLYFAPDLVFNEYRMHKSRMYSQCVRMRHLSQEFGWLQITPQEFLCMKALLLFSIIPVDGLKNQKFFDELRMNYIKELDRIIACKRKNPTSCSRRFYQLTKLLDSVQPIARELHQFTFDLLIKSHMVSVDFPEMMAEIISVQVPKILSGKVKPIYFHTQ

[4] = AUC in mini-pig at 5 mg/kg, po; format: ADME, organism-based, Sus scrofa domesticus; conditions: in vivo
[5] = Volume of distribution at steady state in rat at 0.5 mg/kg, iv; format: ADME, organism-based; conditions: in vivo, read-out: Vdss
Summary of the method: (§1)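 Rat PK study. The iv dose of 0.5 mg/kg was given in 10% DMSO, 70% PEG 400 and 20% water. The oral dose of 5 mg/kg was given in 5% DMSO / 95% of 0.2% Tween 80 in 0.25% CMC, adjusted to pH 4 for one compound. Read-outs were CL, Vss, iv t1/2, F, Cmax and AUC.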

[6] = Cmax in dog at 5 mg/kg, po; format: ADME, organism-based, Canis lupus familiaris; set-up: dose 5 mg/kg, route oral; conditions: in vivo
[7] = Cmax in mini-pig at 5 mg/kg, po; format: ADME, organism-based, Sus scrofa domesticus; set-up: dose 5 mg/kg, route oral; conditions: in vivo
[8] = Clearance in mini-pig at 0.5 mg/kg, iv; format: ADME, organism-based, Sus scrofa domesticus; conditions: in vivo
[9] = Cmax in rat at 5 mg/kg, po; format: ADME, organism-based; set-up: dose 5 mg/kg, route oral; conditions: in vivo; summary of the method: as §1
[10] = Volume of distribution at steady state in mini-pig at 0.5 mg/kg, iv; format: ADME, organism-based, Sus scrofa domesticus; conditions: in vivo, read-out: Vdss
[11] = AUC in dog at 5 mg/kg, po; format: ADME, organism-based, Canis lupus familiaris; conditions: in vivo
[12] = Solubility of compound in fasted state simulated gastric fluid at pH 1.2; format: physicochemical
[13] = Oral bioavailability in rat at 5 mg/kg; format: ADME, organism-based; conditions: in vivo; summary of the method: as §1
[14] = Oral bioavailability in mini-pig at 5 mg/kg; format: ADME, organism-based, Sus scrofa domesticus; conditions: in vivo
Cytochrome P450 3A4 = Cytochrome P450 3A4 (Homo sapiens, UniProt P08684); test: Inhibition of CYP3A4 (unknown origin) using midazolam as substrate; format: ADME
Sequence of Cytochrome P450 3A4 (P08684 whole entry): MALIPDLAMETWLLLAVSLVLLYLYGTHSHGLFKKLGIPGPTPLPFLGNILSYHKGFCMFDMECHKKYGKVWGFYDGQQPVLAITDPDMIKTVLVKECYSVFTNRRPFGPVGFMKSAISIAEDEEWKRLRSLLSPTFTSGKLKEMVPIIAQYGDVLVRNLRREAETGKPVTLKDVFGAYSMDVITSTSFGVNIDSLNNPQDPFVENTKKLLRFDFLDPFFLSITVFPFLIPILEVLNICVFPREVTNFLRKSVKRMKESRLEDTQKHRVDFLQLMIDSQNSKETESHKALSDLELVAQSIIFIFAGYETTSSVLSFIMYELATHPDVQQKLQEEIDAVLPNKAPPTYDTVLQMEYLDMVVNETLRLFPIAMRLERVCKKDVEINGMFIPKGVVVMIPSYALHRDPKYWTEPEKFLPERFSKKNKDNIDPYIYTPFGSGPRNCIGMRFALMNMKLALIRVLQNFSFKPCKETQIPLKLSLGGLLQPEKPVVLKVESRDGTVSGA

With `CC#C[C@]1(O)CC[C@H]2[C@@H]3CCC4=CC(=O)CC[C@]4(C)[C@H]3[C@@H](c3ccc(N(C)C)cc3)C[C@@]21C` the Activity [1] was “Non-Toxic”, the solubility [2] was 59.5 µM (≈ 26.5 µg/mL) and the Activity [3] was 100%. The EC50 (Androgen receptor) was greater than 2.5 µM, the AUC [4] was 2450 ng·h/mL and the Vd [5] was 4.7 L/kg. For the same compound, the Cmax [6] was 1260 ng/mL, the Cmax [7] was 249 ng/mL and the clearance [8] was 12.5 mL/min/kg. It also gave a Cmax [9] of 518 ng/mL, a Vd [10] of 1.45 L/kg and an AUC [11] of 5930 ng·h/mL. It also gave a solubility [12] of 1130 µM (≈ 504 µg/mL), a bioavailability [13] of 62% and a bioavailability [14] of 35.9%. It also gave an IC50 (Cytochrome P450 3A4) greater than 10 µM.
